Calls of active or inactive are those of the source. The rule behind the calls is not given here.
Assays:
[1] = molecular target: Histone acetyltransferase KAT2B (Homo sapiens) (UniProt Q92831); experiment: Increase of human recombinant KAT2B acetylation activity using histone H4 peptide as substrate at 50 uM after 2 hrs
In short: (§1)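 Human PCAF (200 ng) in KAT buffer with 10 µg histone H4 peptide (aa 2–24), 20 µM acetyl-CoA with 0.5 µCi/mL [3H]-acetyl-CoA, and compound at 50 µM final, 2 h at 37 °C. Spotted on P81 paper in triplicate, washed with TCA then acetone, scintillation counted. Activity given as % of untreated control (100%).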

U-937 [2] = experiment: Induction of apoptosis in human U937 cells at 25 uM after 30 hrs using annexin V/propidium iodide double-staining by FACS analysis; assay type: functional, cell-based
In short: (§2)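 U937 cells at 200,000 cells/mL, 37 °C, 5% CO2, exposed 30 h at 50 or 25 µM. Dose–response runs used 5–200 µM, with IC50 taken as the concentration giving 50% apoptosis. Annexin V/propidium iodide double staining, apoptotic subpopulations counted by FACS. Three independent experiments, mean ± SD.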

U-937 [3] = experiment: Cell cycle arrest in human U937 cells assessed as accumulation at S phase at 25 uM after 30 hrs using propidium iodide staining by flow cytometry; assay type: functional, cell-based
In short: (§3)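 U937 cells kept at 200,000 cells/mL, 37 °C, 5% CO2, treated 30 h at 50 or 25 µM. Phase distribution by flow cytometry. Three independent experiments, mean ± SD.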

MCF7 [4] = experiment: Inhibition of histone acetyltransferase in human MCF7 cells assessed as increase of alpha-tubulin acetylation level after 15 mins by Western blotting; assay type: cell-based
[5] = molecular target: CREB-binding protein (Homo sapiens) (UniProt Q92793); experiment: Inhibition of human recombinant KAT3A expressed in Escherichia coli BL21 using histone H4 peptide as substrate at 50 uM after 2 hrs relative to control
In short: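 Recombinant CBP fragment (aa 1098–1877) from E. coli BL21, affinity purified. Spotted on P81 paper in triplicate, washed with TCA/acetone, scintillation DPM compared with negative control, expressed as %.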

U-937 [6] = experiment: Induction of granulocytic differentiation in human U937 after […] using propidium iodide staining by FACS analysis; assay type: functional, cell-based
U-937 [7] = experiment: Inhibition of histone acetyltransferase in human U937 cells assessed as increase of acetylation of histone H4 at K16 at 50 uM after 24 hrs by Western blotting; assay type: cell-based
In short: (§4)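 U937 cells treated 24 h at 50 µM. Acid-extracted histones (Triton buffer lysis, then 0.2 M HCl overnight at 4 °C) immunoblotted with site-specific antibodies (H3K9/K14/K18/K56ac, H4K5/K8/K16ac, pan-acetyl H4; 1:1000). Loading checked by Ponceau Red staining, or by histone H1 for pan-acetyl H4.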

MCF7 [8] = experiment: Inhibition of histone acetyltransferase in human MCF7 cells assessed as increase of alpha-tubulin acetylation level at 15 and 30 uM after 15 mins by Western blotting
U-937 [9] = experiment: Induction of apoptosis in human U937 cells after 30 hrs using annexin V/propidium iodide double-staining by FACS analysis; assay type: functional, cell-based; conditions: U-937, 30 h; in short: as §2
U-937 [10] = experiment: Inhibition of histone acetyltransferase in human U937 cells assessed as increase of acetylation of histone H3 at K14 at 50 uM after 24 hrs by Western blotting; assay type: cell-based; in short: as §4
[11] = molecular target: Histone acetyltransferase p300 (Homo sapiens) (UniProt Q09472); experiment: Binding affinity to His6-tagged immobilized human KAT3B catalytic domain expressed in Sf9 cells by surface plasmon resonance assay
[12] = molecular target: Histone acetyltransferase p300 (Homo sapiens) (UniProt Q09472); experiment: Binding affinity to immobilized His6-tagged human full-length KAT3B expressed in Sf9 cells by surface plasmon resonance assay
U-937 [13] = experiment: Inhibition of histone acetyltransferase in human U937 cells assessed as increase of pan-acetylated histone H4 level at 50 uM after 24 hrs by Western blotting; assay type: cell-based; in short: as §4
U-937 [14] = experiment: Inhibition of histone acetyltransferase in human U937 cells assessed as increase of histone H3 acetylation level at 50 uM after 15 mins by Western blotting; assay type: cell-based
In short: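 U937 cells treated at 50 µM. Histones prepared by Triton extraction buffer lysis, then overnight 0.2 M HCl extraction at 4 °C, Bradford quantitation. Immunoblot with pan-acetyl-H3 antibody (1:1000), Ponceau Red staining as loading check.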

U-937 [15] = experiment: Cell cycle arrest in human U937 cells assessed as accumulation at S phase at 50 uM after 30 hrs using propidium iodide staining by flow cytometry; assay type: functional, cell-based; in short: as §3
[16] = molecular target: Histone deacetylase (Homo sapiens) (UniProt Q13547+O15379+Q9UBN7+Q92769+Q9UQL6+Q8WUI4+Q9BY41+Q96DB2+P56524+Q9UKV0+Q969S8); experiment: Inhibition of HDAC in human U937 cells at 50 uM after 15 mins by Western blotting; assay type: cell-based; conditions: U-937
U-937 [17] = experiment: Inhibition of histone acetyltransferase in human U937 cells assessed as increase of acetylation of histone H3 at K18 at 50 uM after 24 hrs by Western blotting; assay type: cell-based; in short: as §4
Albumin = Albumin (Bos taurus, UniProt P02769); experiment: Binding affinity to bovine serum albumin by surface plasmon resonance assay; conditions: cattle
U-937 [18] = experiment: Inhibition of histone acetyltransferase in human U937 cells assessed as increase of acetylation of histone H4 at K8 at 50 uM after 24 hrs by Western blotting; assay type: cell-based; in short: as §4
U-937 [19] = experiment: Inhibition of histone acetyltransferase in human U937 cells assessed as increase of acetylation of histone H3 at K9 at 50 uM after 24 hrs by Western blotting; assay type: cell-based; in short: as §4
U-937 [20] = experiment: Inhibition of histone acetyltransferase in human U937 cells assessed as increase of acetylation of histone H3 at K56 at 50 uM after 24 hrs by Western blotting; assay type: cell-based; in short: as §4
U-937 [21] = experiment: Inhibition of histone acetyltransferase in human U937 cells assessed as inhibition of acetylation of histone H4 at K8 at 50 uM after 24 hrs by Western blotting; assay type: cell-based; in short: as §4
U-937 [22] = experiment: Inhibition of histone acetyltransferase in human U937 cells assessed as increase of acetylation of histone H4 at K5 at 50 uM after 24 hrs by Western blotting; assay type: cell-based; in short: as §4
U-937 [23] = experiment: Induction of apoptosis in human U937 cells at 50 uM after 30 hrs using annexin V/propidium iodide double-staining by FACS analysis; assay type: functional; in short: as §2
[24] = molecular target: Histone acetyltransferase KAT2B (Homo sapiens) (UniProt Q92831); experiment: Inhibition of human recombinant KAT2B using histone H4 peptide as substrate at 50 uM after 2 hrs; in short: as §1
MCF7 [25] = experiment: Inhibition of histone acetyltransferase in human MCF7 cells assessed as increase of alpha-tubulin acetylation level at 15 uM after 15 mins by Western blotting; assay type: cell-based
In short: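 MCF-7 cells grown in D-MEM at 200,000 cells/mL, 37 °C, 5% CO2, treated at 15 and 30 µM. Lysis in 50 mM Tris–HCl pH 7.4, 150 mM NaCl, 1% NP40, NaF, PMSF and protease inhibitors, 15 min at 4 °C. Bradford quantitation. Western blot with anti-acetyl-α-tubulin (1:1000), ERK1 as loading control.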

Chain of CREB-binding protein (Homo sapiens) (Q92793 2-2442 limits assumed): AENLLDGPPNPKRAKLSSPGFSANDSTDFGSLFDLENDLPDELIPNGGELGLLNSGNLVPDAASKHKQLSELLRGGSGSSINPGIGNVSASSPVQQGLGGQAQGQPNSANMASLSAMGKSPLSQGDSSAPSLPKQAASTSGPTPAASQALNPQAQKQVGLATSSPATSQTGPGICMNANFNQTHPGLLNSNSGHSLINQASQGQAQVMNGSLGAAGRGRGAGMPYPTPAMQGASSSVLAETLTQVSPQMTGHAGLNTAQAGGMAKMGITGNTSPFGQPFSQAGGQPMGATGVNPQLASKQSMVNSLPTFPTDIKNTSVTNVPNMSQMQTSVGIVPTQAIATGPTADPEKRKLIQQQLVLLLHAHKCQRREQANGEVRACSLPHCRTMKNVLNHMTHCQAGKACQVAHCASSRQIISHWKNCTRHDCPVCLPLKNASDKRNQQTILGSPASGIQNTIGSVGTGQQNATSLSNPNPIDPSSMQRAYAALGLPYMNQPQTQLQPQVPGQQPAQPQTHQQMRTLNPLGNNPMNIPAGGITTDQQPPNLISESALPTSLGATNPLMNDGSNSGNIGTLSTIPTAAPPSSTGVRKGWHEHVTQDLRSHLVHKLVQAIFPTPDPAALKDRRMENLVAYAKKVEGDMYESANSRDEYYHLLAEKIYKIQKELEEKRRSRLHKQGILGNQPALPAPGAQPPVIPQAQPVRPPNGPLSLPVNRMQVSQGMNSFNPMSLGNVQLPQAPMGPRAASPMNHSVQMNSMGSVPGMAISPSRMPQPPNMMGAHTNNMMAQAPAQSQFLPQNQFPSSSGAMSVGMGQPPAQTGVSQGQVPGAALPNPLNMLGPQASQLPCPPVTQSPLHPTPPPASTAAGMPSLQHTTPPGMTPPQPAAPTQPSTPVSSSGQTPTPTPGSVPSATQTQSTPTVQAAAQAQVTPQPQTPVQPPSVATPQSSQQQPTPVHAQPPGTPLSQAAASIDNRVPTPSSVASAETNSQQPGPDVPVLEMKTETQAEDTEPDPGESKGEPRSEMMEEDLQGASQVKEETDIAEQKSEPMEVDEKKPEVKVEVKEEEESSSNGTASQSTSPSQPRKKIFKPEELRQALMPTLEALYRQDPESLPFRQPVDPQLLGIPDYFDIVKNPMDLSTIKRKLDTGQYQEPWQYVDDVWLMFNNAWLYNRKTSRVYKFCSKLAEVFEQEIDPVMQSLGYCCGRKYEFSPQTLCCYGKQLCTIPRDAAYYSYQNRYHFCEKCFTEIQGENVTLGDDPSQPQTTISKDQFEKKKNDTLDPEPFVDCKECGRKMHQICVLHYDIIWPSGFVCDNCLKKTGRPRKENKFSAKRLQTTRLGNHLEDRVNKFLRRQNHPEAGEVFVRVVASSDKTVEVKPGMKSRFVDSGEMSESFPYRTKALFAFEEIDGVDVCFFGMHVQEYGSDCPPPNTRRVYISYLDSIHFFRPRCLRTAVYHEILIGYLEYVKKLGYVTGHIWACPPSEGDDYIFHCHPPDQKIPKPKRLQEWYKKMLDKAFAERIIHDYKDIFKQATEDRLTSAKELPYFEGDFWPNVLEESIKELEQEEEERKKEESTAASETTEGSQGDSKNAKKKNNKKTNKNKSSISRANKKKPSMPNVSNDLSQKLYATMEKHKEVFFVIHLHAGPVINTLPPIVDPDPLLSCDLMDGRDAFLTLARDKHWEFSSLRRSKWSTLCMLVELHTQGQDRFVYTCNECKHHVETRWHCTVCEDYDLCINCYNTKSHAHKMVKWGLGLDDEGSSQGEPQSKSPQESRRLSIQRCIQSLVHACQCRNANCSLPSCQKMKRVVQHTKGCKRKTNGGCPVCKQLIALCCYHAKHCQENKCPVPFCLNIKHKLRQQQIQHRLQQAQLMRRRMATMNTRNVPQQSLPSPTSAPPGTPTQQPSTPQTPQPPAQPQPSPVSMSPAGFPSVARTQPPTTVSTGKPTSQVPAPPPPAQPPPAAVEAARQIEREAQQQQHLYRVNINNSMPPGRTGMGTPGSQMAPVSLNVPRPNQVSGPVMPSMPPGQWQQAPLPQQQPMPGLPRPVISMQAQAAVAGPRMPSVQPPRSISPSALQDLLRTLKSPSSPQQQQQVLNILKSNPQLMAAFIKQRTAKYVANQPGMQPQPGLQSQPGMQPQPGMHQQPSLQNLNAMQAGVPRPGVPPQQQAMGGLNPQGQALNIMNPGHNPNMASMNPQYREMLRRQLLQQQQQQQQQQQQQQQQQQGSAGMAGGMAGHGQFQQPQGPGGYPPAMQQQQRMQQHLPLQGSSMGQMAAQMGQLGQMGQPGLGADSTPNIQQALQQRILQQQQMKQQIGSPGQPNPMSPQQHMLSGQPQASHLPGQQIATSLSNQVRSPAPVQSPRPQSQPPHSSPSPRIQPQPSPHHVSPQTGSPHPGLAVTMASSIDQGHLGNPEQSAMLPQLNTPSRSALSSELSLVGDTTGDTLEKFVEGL
Chain of Histone acetyltransferase KAT2B (Homo sapiens) (Q92831 whole entry, looked up, the tested form may be a part): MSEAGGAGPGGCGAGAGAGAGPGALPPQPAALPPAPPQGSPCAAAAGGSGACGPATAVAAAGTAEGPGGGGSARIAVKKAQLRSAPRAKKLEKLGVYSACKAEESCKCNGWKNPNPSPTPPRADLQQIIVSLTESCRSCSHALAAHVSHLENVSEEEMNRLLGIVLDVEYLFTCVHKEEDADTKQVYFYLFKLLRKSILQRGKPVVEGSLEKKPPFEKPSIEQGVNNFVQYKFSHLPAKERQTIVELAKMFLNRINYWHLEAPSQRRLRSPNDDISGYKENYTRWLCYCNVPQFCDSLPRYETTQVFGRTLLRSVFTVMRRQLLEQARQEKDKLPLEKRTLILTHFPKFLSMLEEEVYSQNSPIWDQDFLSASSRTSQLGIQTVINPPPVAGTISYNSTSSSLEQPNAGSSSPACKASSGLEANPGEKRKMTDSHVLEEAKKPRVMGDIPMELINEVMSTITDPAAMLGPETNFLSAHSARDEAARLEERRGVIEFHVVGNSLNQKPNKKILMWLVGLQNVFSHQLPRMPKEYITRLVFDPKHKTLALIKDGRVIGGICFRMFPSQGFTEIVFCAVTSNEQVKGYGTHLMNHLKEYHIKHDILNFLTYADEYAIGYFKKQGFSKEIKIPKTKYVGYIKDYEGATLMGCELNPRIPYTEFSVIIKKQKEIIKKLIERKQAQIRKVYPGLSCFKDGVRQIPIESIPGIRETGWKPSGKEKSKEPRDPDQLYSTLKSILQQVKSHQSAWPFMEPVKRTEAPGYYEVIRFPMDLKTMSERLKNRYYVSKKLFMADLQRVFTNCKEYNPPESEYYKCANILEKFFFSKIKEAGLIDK
Chain of Albumin (P02769 whole entry): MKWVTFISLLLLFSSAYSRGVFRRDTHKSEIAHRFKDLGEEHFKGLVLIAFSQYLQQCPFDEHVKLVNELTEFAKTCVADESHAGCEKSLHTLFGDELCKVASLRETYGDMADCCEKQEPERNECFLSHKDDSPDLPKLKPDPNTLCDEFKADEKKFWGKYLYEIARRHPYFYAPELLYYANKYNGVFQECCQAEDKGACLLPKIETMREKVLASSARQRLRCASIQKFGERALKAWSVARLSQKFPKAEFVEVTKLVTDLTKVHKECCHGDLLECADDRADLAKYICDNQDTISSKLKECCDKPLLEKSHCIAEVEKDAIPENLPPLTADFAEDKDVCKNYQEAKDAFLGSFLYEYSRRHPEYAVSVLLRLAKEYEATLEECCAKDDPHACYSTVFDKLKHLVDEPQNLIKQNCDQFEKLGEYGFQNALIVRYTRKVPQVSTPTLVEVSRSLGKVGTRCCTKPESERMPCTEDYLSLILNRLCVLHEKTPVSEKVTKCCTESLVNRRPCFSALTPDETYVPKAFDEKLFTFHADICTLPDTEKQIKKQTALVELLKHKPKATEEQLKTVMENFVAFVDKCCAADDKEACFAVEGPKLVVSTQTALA

Structure (SMILES): CCCCCCCCCCCCCNC=C(C(=O)OCC)C(=O)OCC
- Activity [1]: Active
- Activity (U-937 [2]): inactive
- Activity (U-937 [3]): inactive
- inhibition (MCF7 [4]): Dose-dependent effect
- inhibition [5]: Active
- Activity (U-937 [6]): inactive

Structure (SMILES): CCCCCCCCCCCCCCC=C(C(=O)OCC)C(=O)OCC
- Activity [1]: Active
- inhibition (U-937 [7]): inactive
- inhibition (MCF7 [8]): inactive
- IC50 (U-937 [9]): 44.9 µM
- inhibition (U-937 [10]): inactive
- Activity [11]: Dose-dependent effect
- Activity [12]: Dose-dependent effect
- inhibition (U-937 [13]): Active
- inhibition (U-937 [14]): Active
- Activity (U-937 [15]): Active
- inhibition [16]: inactive
- inhibition (U-937 [17]): Active
- Activity (Albumin): Not Active
- inhibition (U-937 [18]): inactive
- inhibition (U-937 [19]): Active
- inhibition (U-937 [20]): inactive
- inhibition (U-937 [21]): inactive
- inhibition [5]: 79%
- inhibition (U-937 [22]): inactive
- Activity (U-937 [23]): 94.4%
- Activity (U-937 [6]): inactive

Structure (SMILES): CCCCCCCCCCCCCCCC(O)=C(C(=O)OCC)C(=O)OCC
- inhibition [24]: Active
- inhibition (MCF7 [25]): Active
- Activity (U-937 [2]): inactive
- Activity (U-937 [3]): inactive
- inhibition [5]: Active
- Activity (U-937 [6]): inactive

— ChEMBL document CHEMBL1795294, “Modulation of the activity of histone acetyltransferases by long chain alkylidenemalonates (LoCAMs)” (Bioorg Med Chem, 2011)
